Shown are actives, neighbours in structure and some others; about 2.5% of the full set was active somewhere.
SIRT5 block = sirtuin-5 (human) deacylase inhibition. Purified SirT5, succinyl-peptide AMC, trypsin-coupled fluorescence. actives 1.1% (n = 330,000). Q9NXA8. inhibition, % at 15 µM; in the data active means inhibition above about 15%; inconclusive means no clear call, values can overlap the other calls
PglD DTNB = blocks C. jejuni PglD acetyltransferase activity; purified PglD enzyme, DTNB colorimetric CoA detection; inhibition, % at 12.5 µM; actives 0.098% (n = 360,000); AID 602405; in the data active means inhibition above about 16%, passing the limit was not always enough; inconclusive means no clear call, values can overlap the other calls
ERAP1 HTS inh = inhibitors of human ERAP1 aminopeptidase; Q9NZ08; recombinant ERAP1, Leu-AMC fluorescence, 60 min; inhibition, % at 10.7 µM; actives 0.15% (n = 340,000); AID 652197;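 active means mean replicate inhibition of at least 30%, or all replicates individually reaching that 30% level; inactive means mean below 30% and not every replicate reaching it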;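 further: 0% = neutral control wells and 100% = L-leucinethiol positive control wells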
Target sequence (Q9NZ08 whole entry, looked up): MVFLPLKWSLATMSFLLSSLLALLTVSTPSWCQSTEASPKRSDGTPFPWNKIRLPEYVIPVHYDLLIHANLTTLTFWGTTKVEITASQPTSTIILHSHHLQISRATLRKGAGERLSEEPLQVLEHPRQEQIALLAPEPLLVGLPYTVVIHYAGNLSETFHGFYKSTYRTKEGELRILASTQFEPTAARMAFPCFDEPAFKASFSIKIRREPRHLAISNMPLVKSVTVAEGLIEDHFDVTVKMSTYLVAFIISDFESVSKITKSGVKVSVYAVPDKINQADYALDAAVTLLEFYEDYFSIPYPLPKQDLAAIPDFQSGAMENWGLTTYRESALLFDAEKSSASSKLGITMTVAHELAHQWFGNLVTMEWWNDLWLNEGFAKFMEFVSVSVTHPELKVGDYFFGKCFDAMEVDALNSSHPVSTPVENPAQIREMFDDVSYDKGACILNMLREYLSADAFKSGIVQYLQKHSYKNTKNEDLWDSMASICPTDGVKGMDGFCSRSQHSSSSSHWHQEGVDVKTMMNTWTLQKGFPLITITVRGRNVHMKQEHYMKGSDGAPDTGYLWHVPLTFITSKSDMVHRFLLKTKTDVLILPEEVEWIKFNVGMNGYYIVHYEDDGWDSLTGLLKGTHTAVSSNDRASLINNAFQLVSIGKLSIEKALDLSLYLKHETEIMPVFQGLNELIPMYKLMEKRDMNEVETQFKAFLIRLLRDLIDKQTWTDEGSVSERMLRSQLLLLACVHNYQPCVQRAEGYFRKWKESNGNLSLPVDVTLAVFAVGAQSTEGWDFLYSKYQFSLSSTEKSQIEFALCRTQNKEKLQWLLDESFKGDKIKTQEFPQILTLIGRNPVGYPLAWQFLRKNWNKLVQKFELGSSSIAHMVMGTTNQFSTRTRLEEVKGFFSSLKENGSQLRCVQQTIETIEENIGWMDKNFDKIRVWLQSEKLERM
E-selectin induc = E-selectin induction on HUVECs | HUVEC E-selectin immunofluorescence imaging; normalized: neutral wells 0, TNF-alpha wells 100 | activation, % at 7.58 µM | actives 0.37% (n = 260,000) | AID 686992;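 active means mean E-selectin-positive cell signal at least 10% of the positive control, reached in at least 60% of replicates, without over 20% cell loss; inconclusive means no rule given, readout overlaps actives, possibly toxicity-flagged; inactive means the rest, including those meeting only one limit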
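System: HUVEC / Compound: single concentration / Signal: immunofluorescence imaging / Read-out: percent E-selectin-positive cells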
DENV2 CPE = DENV2-induced cell death inhibition | CPE inhibition, % at 9.99 µM | actives 1.7% (n = 350,000) | DENV2-infected cells, cytopathic effect rescue, plate reader; in the data active means CPE inhibition above about 20%, passing the limit was not always enough; inconclusive means no clear call, values can overlap the other calls; tested in BHK-21 cells;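 further: 0% = median of neutral control wells and 100% = median of positive control wells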
Active calls of the source: *; ? = inconclusive; . = no result shown; ! = not confirmed by another sample.

SMILES | SIRT5 block | PglD DTNB | ERAP1 HTS inh | E-selectin induc | DENV2 CPE
CC(=O)NC[C@@H]1[C@H](c2ccc(-c3ccccc3)cc2)[C@H](CO)N1C(=O)C1CC1 | -0.9 | 2.2 | 2.3 | 0.0 | 76.2*
COc1cccc(S(=O)(=O)N[C@H]2CC[C@@H](CC(=O)NCc3ccncc3)O[C@@H]2CO)c1 | -1.5 | 2.7 | 0.2 | 0.0 | 2.2
COc1ccc(C(=O)N2C[C@@H]3[C@H](c4ccccc42)[C@H](CO)N3C(=O)NC(C)C)cc1 | -3.8 | 3.2 | -3.6 | -0.1 | 26.8*
O=C(COC(=O)c1ccc(Br)o1)Nc1ncc([N+](=O)[O-])s1 | 16.2* | . | 8.3 | -0.6 | 1.9
CCC(=O)N(C)C[C@H]1Oc2cc(C#CC3CCCCC3)ccc2S(=O)(=O)N([C@@H](C)CO)C[C@H]1C | 4.6 | 1.8 | -4.8 | 0.3 | 0.0
N#CC[C@H](c1ccccc1)N1CCN(Cc2ccccc2)CCC1=O | . | -5.2 | 3.4 | . | 60.1*
O=C1NCCN(CC2CCN(CC3CCCC3)CC2)C1=O | -0.8 | 1.0 | . | -0.1 | -3.8
COc1cccc(NC(=O)N(C)C[C@@H]2Oc3ncc(C4=CCCCC4)cc3C(=O)N([C@H](C)CO)C[C@@H]2C)c1 | -0.7 | 2.8 | 5.2 | -0.1 | -7.5
CCCCCCN1C[C@@H](n2cc(COC(=O)c3ccccc3)nn2)[C@H](O)C[C@@H]1c1ccc(OC)cc1 | -2.8 | 3.2 | . | -1.2 | -2.7
CC(=O)Nc1nc(=O)c2ccccc2s1 | -1.2 | 4.9 | 33.5* | . | -5.1
C[C@@H]1CN([C@H](C)CO)C(=O)c2cccc(NC(=O)C3CCOCC3)c2O[C@H]1CN(C)C(=O)Nc1ccccc1 | -8.8 | -6.5 | 1.0 | 172.9* | 1.1
O=S(c1ccccc1O)S(=O)c1ccccc1O (stereo not drawn) | 25.8* | . | 99.4* | . | -4.6
O=C(COc1ccccc1[N+](=O)[O-])N/N=C/c1ccc(O)cc1 | . | -4.3 | . | -0.4 | .
COc1cccc(S(=O)(=O)N[C@H]2C=C[C@H](CC(=O)NCc3ccncc3)O[C@H]2CO)c1 | -10.1 | . | 0.9 | 0.1 | 28.3*
COc1ccc(OCc2cc(C(=O)N(C)Cc3nccn3C)no2)c2ccccc12 | 0.0 | -2.2 | 0.8 | 0.1 | 0.1
CC1(Cc2ccc(F)cc2)C(=O)Nc2c(Cl)ccc(Cl)c21 (stereo not drawn) | -2.8 | -5.0 | 3.6 | -0.3 | -3.5
CCOC(=O)C1(C)CCCN(C(=O)c2cccc(C#N)c2)C1 (stereo not drawn) | 15.5* | 1.4 | -0.2 | 0.0 | -12.3
Cc1ccc(S(=O)(=O)Nc2ccc(O)c3cccnc23)cc1 | -2.5 | -3.2 | 0.9 | . | 0.0
CCCCCOc1ccc(N2C(=O)C(C)CNC2=S)cc1 (stereo not drawn) | -1.4 | . | 1.1 | . | -3.2
COc1ccc(NC(=O)c2cc(S(=O)(=O)N3CCCC3)c[nH]2)cc1 | 2.1 | -0.7 | -3.2 | 0.0 | ?
Cc1ccc2nc(-c3cccc(Br)c3)c(Cc3cccc(Cl)c3)n2c1 | -1.1 | 5.8 | 0.5 | . | 53.9*
CCNS(=O)(=O)c1ccc(NC(=O)CC(C)c2ccccc2)cc1 (stereo not drawn) | 5.4 | . | -0.1 | . | 3.7
C[C@@H]1CN([C@@H](C)CO)C(=O)c2cccc(NC(=O)C3CCOCC3)c2O[C@@H]1CN(C)Cc1ccc(Oc2ccccc2)cc1 | -1.7 | 6.3 | -0.7 | -15.3 | 3.3
Cc1noc(C)c1NC(=O)Nc1cccc2c1O[C@H](CN(C)Cc1ccc3c(c1)OCO3)[C@@H](C)CN([C@@H](C)CO)C2=O | 1.6 | 3.9 | -1.1 | -6.6 | 21.5*
C[C@@H]1CN([C@H](C)CO)S(=O)(=O)c2ccc(C#CC(C)(C)O)cc2O[C@@H]1CN(C)Cc1ccc(F)cc1 | 4.8 | -1.6 | -0.3 | 0.1 | 4.2
SMILES | SIRT5 block | PglD DTNB | ERAP1 HTS inh | E-selectin induc | DENV2 CPE
C/C=C/c1ccc([C@H]2[C@@H](CO)N(CC3CCCC3)C23CN(C(=O)CC)C3)cc1 | 5.6 | . | 7.9 | -0.2 | 28.8*
CC1CCN(CCCn2c(SCC(=O)Nc3ccccc3Cl)nc3ccccc3c2=O)CC1 | . | . | -0.8 | 6.5 | -8.0
C[C@@H]1CN([C@@H](C)CO)C(=O)c2cc(N(C)C)ccc2O[C@@H](C)CCCCO[C@@H]1CN(C)CC1CCCCC1 | 2.3 | -1.0 | 3.5 | -0.2 | 10.7
CCCCCCCNC(=O)C1(CC2CC(c3ccccc3)=NO2)CCN(C(=O)c2ccccc2)CC1 (stereo not drawn) | 3.1 | 0.2 | -0.4 | -0.1 | 23.8*
COc1ccc(S(=O)(=O)N(C)C[C@@H]2OCCCC[C@@H](C)Oc3ccc(NC(=O)Nc4ccc(F)cc4)cc3C(=O)N([C@@H](C)CO)C[C@@H]2C)cc1 | 16.6* | -0.6 | 0.1 | 0.1 | 4.1
COc1ccccc1-c1ccc(=O)n(CC(=O)NC(C)(C)C)n1 | -1.9 | . | 2.6 | . | -1.8
C[C@@H]1CN([C@@H](C)CO)C(=O)Cc2cc(NS(=O)(=O)c3ccc(F)cc3)ccc2O[C@@H]1CN(C)Cc1ccc(C(=O)O)cc1 | 3.3 | -0.8 | 2.1 | 0.0 | 29.8*
C[C@@H]1CN([C@H](C)CO)C(=O)c2c(c3ccccc3n2C)-c2ccccc2CO[C@@H]1CN(C)S(=O)(=O)c1ccc(Cl)cc1 | 18.6* | -0.5 | 1.5 | -0.5 | -1.4
COc1ccc(/C=C(/NC(=O)c2ccc(OC)c(OC)c2)C(=O)NCCc2c[nH]c3ccccc23)cc1 | -3.5 | 6.3 | 1.7 | . | 20.2*
CC(C)CC#Cc1cnc2c(c1)C(=O)N([C@H](C)CO)C[C@@H](C)[C@H](CN(C)C(=O)C1CCOCC1)O2 | 0.0 | 0.2 | -0.9 | 0.8 | 37.9*
CC[C@@H](C)C(NC(=O)OC(C)(C)C)c1cn([C@@H](CCCCNC(=O)OC(C)(C)C)C(=O)N2CCN(C(=O)OC(C)(C)C)CC2)nn1 (stereo partly drawn) | 16.3* | 7.3 | -0.4 | 1.3 | -6.6
COc1ccc(NC(=O)Nc2ccc3c(c2)C(=O)N([C@H](C)CO)C[C@H](C)[C@@H](CN(C)S(=O)(=O)c2ccccc2)OCCCC[C@H](C)O3)cc1 | 15.9* | 0.8 | 0.9 | . | 0.8
CN(C)c1ccc2c(c1)[C@H]1C[C@H](CC(=O)NCc3ccccc3)O[C@@H](CO)[C@H]1O2 | -3.0 | 0.7 | 2.5 | -0.7 | 1.7
Nn1c(C2CCCCC2)nc2ccccc2c1=O | -8.8 | -0.7 | . | -0.1 | 2.2
CCOC(=O)c1cc2ccc3ccccc3c2oc1=O | 23.7* | -21.4 | -466.2 | . | 0.9
C[C@H]1CN([C@@H](C)CO)C(=O)c2cccc(NC(=O)CCCCCC(=O)Nc3ccccc3N)c2O[C@H]1CN(C)S(C)(=O)=O | . | . | -1.2 | . | -3.1
CC(C)C(NC(=O)c1ccc(C(C)(C)C)cc1)C(=O)NCC1(N(C)C)CCCCC1 (stereo not drawn) | -20.0 | 1.3 | -1.0 | 0.9 | 3.8
CN(C[C@H]1N[C@@H](CO)[C@H]1c1ccc(-c2cccc(F)c2)cc1)C(=O)C1CCC1 | -2.9 | 2.5 | 0.4 | 0.0 | -4.7
CO[C@H]1CN(C)C(=O)c2cc(NC(C)=O)ccc2OC[C@@H](C)N(Cc2nccs2)C[C@H]1C | -2.4 | 4.6 | 4.2 | 0.2 | 4.6
COc1ccc(NC(=O)Nc2ccc3c(c2)CC(=O)N([C@H](C)CO)C[C@H](C)[C@@H](CN(C)S(=O)(=O)c2ccc(C)cc2)O3)cc1 | 15.1* | . | -1.3 | 1.2 | -0.8
O=C(C[C@@H]1CC[C@H]2[C@@H](COC[C@@H](O)CN2C(=O)c2ccncc2)O1)Nc1ccc(-c2ccccc2)cc1 | 3.5 | -1.4 | 2.3 | 0.0 | 20.9*
CCN(CC)CCCNc1ccc2ncn3c4ccc(O)cc4c(=O)c1c23 | 0.2 | . | 32.9* | -0.1 | -2.4
CC(=O)/C(C#N)=C1\NC(=O)C(Cc2ccccc2Cl)S1 (stereo not drawn) | . | 1.6 | . | . | .
COc1ccccc1C(O)c1ncc(-c2ccc(Cl)cc2)[nH]1 (stereo not drawn) | -3.9 | -6.1 | 1.3 | 0.0 | 7.9

High-throughput results: PubChem BioAssay, Broad Institute
